Reference: ChEMBL document CHEMBL3351238, “Part I. Synthesis, biological evaluation and docking studies of new 2-furylbenzimidazoles as antiangiogenic agents” (Eur J Med Chem, 2014)
pIC50: −log10 of the molar value. In brackets after ≈: the same amount, converted by molar mass.

Legend:
MCF7 [1] = assay: Cytotoxicity against human MCF7 cells after 48 hrs by sulforhodamine B assay; assay type: functional, cell-based; conditions: MCF7, 48 h
Outline: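 MCF-7 cells seeded at 10^4 per well and allowed 24 h to attach, then exposed to 0.0, 5.0, 12.5, 25.0 and 50 μg/ml, six wells per dose, for 48 h at 37 °C in 5% CO2. Cells were fixed and stained with sulforhodamine B. Bound dye was recovered in Tris EDTA and read on an ELISA reader. IC50 taken from the survival-fraction versus concentration curve.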

MCF7 [2] = assay: Inhibition of VEGF production in human MCF7 cells at cytotoxic IC50 level after 24 hrs by ELISA; assay type: functional
Outline: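 MCF-7 from ATCC, grown in DMEM with 10% heat-inactivated FCS, penicillin and streptomycin at 37 °C in 5% CO2, 0.50 × 10^6 cells per 25 cm2 flask. Compound in DMSO (tamoxifen as reference) added for 24 h. Cells homogenized in saline. Human VEGF measured by double-antibody sandwich ELISA (biotin antibody, streptavidin-HRP, A450) against a standard curve, duplicate determinations. Inhibition relative to untreated cells.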

[3] = biological target: T1, Prostaglandin G/H synthase 1 (Ovis aries, UniProt P05979); assay: Inhibition of ovine COX1 assessed as reduction in PGH2-dervied PGF2alpha production using arachidonic acid substrate by enzyme immunoassay
T1 sequence (P05979 whole entry): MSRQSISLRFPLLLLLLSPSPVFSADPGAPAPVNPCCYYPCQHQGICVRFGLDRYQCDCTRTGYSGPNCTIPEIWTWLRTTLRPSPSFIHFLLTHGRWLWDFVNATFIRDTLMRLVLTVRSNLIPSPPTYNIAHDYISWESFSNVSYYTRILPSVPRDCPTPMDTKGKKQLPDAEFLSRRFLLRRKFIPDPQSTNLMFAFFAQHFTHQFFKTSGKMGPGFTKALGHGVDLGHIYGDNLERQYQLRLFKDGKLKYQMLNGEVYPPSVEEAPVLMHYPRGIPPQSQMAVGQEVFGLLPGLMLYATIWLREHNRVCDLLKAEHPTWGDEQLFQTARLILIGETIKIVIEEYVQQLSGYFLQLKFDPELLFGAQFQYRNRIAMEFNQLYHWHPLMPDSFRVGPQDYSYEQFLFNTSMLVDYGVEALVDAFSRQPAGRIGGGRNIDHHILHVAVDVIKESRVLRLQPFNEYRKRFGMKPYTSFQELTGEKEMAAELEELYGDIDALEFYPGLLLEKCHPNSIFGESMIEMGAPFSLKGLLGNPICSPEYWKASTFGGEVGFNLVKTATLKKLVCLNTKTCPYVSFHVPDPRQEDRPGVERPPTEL
Outline: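 Arachidonic acid added and reaction stopped with HCl after 2 min. PGH2 reduced with SnCl2 and PGF2α quantified by competitive EIA at 410 nm. IC50 from concentration–inhibition curve, duplicates.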

pIC50 [3] | Structure (SMILES) | IC50 (MCF7 [1]) [µg/mL] | inhibition (INH) (MCF7 [2]) [%]
 | NNC(=O)Cn1c(-c2ccco2)nc2ccccc21 | 20.2 (≈ 78.8 µM) | 24
 | CCOC(=O)C/C(C)=N/NC(=O)Cn1c(-c2ccc(C)o2)nc2ccccc21 | 19.6 (≈ 51.3 µM) | 24
< 4.30 | Cc1ccc(-c2nc3ccccc3n2CC(=O)NN)o1 | 22.4 (≈ 82.9 µM) | 86
 | CCOC(=O)Cn1c(-c2ccco2)nc2ccccc21 | 15.2 (≈ 56.2 µM) | 62
 | CCOC(=O)Cn1c(-c2ccc(C)o2)nc2ccccc21 | 17.8 (≈ 62.6 µM) | 28
< 4.30 | Nn1c(Cn2c(-c3ccco3)nc3ccccc32)n[nH]c1=S | 20.5 (≈ 65.6 µM) | 91
 | O=S(=O)(c1ccccc1)n1c(-c2ccco2)nc2ccccc21 | 21.2 (≈ 65.4 µM) | 14
 | Cc1ccc(-c2nc3ccccc3[nH]2)o1 | 14 (≈ 70.6 µM) | 95
 | NNC(=O)Cn1c(-c2ccc(CNCc3ccccc3)o2)nc2ccccc21 | 19.3 (≈ 51.4 µM) | 19
 | c1ccc(Cn2c(-c3ccco3)nc3ccccc32)cc1 | 6.98 (≈ 25.4 µM) | 98
 | CSc1nnc(-n2c(-c3ccco3)nc3ccccc32)o1 | 19.3 (≈ 64.7 µM) | 16
 | S=c1[nH]nc(Cn2c(-c3ccco3)nc3ccccc32)o1 | 16.9 (≈ 56.6 µM) | 41
 | Cc1ccc(-c2nc3ccccc3n2S(=O)(=O)c2ccccc2)o1 | 8.63 (≈ 25.5 µM) | 98
 | Cc1ccc(-c2nc3ccccc3n2Cc2n[nH]c(=S)o2)o1 | 16.6 (≈ 53.1 µM) | 39
< 4.30 | NNC(=O)Cn1c(-c2ccc(CNc3ccncc3)o2)nc2ccccc21 | 22 (≈ 60.7 µM) | 90
 | CCOC(=O)C/C(C)=N/NC(=O)Cn1c(-c2ccco2)nc2ccccc21 | 17 (≈ 46.1 µM) | 38
 | CC/C(=C(\c1ccccc1)c1ccc(OCCN(C)C)cc1)c1ccccc1 [TAMOXIFEN] | 8 (≈ 21.5 µM) | 98
 | c1coc(-c2nc3ccccc3[nH]2)c1 [FUBERIDAZOLE] | 21.5 (≈ 117 µM) | 15
